Assay results taken from ChEMBL document CHEMBL1126865, “Structure-activity relationship within a series of pyrazolidinone antibacterial agents. 2. Effect of side-chain modification on in vitro activity and pharmacokinetic parameters” (J Med Chem, 1993).
In brackets after ≈: the same amount, converted by molar mass.

Key:
[1] = Maximum concentration in male rats after iv administration of 20 mg/kg; format: ADME, organism-based; parameters: dose 20 mg/kg, route intravenous; details: rat, in vivo
Procedure, shortened: (§1)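 Male Sprague-Dawley rats were given 20 mg/kg IV in 0.9% saline through an indwelling jugular cannula, which was also used for serial blood sampling. Plasma and cumulative urine (citrate pH 6.5, metabolism cages) were collected over 6 h and stored at -70 °C. Levels were measured by agar well diffusion bioassay against standard curves in plasma or citrate. Half-life = 0.693/β; recovery as % of dose.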

[2] = (§2) Plasma half-life in monkey after intravenous administration; format: ADME, organism-based; details: simiiformes
Procedure, shortened: (§3)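 Male rhesus monkeys (n = 3) dosed iv at 30 mg/kg in 0.9% saline; plasma sampled from cephalic vein over 3 h. Drug levels by agar well diffusion bioassay (E. coli ATCC4157 or Proteus providentia XC24) against standard curves in spiked plasma. Samples stored at -70 °C. Half-life = 0.693/β, β the terminal slope of plasma vs time curve.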

[3] = (§4) Plasma half-life in rats after intravenous administration; format: ADME, organism-based; details: rat; procedure, shortened: as §1
[4] = Urinary recovery expressed as percentage dose in male rats after iv administration of 20 mg/kg; format: ADME, organism-based; parameters: dose 20 mg/kg, route intravenous; details: rat, urine; procedure, shortened: as §1
[5] = system: Klebsiella aerogenes; experiment: In vitro antibacterial activity against Enterobacter aerogenes C32; format: functional
[6] = system: Escherichia coli; experiment: In vitro antibacterial activity against Escherichia coli EC14; format: functional
[7] = system: Haemophilus influenzae; experiment: In vitro antibacterial activity against Haemophilus influenza C.L; format: functional
[8] = system: Klebsiella pneumoniae; experiment: In vitro antibacterial activity against Klebsiella X26; format: functional
[9] = system: Pseudomonas aeruginosa; experiment: In vitro antibacterial activity against Pseudomonas PS72; format: functional
[10] = system: Staphylococcus epidermidis; experiment: In vitro antibacterial activity against Staphylococcus epidermidis 222; format: functional
[11] = system: Staphylococcus aureus; experiment: In vitro antibacterial activity against Staphylococcus aureus X1.1; format: functional
[12] = system: Streptococcus pneumoniae; experiment: In vitro antibacterial activity against Streptococcus pneumoniae PARK; format: functional
[13] = Half-life period in male rats after iv administration of 20 mg/kg; format: ADME, organism-based; parameters: dose 20 mg/kg, route intravenous; details: rat, in vivo; procedure, shortened: as §1
[14] = Plasma half-life in human after intravenous administration; format: ADME, organism-based
[15] = system: Monkey; experiment: as §2; format: functional, organism-based; details: Cercopithecidae; procedure, shortened: as §3
[16] = system: Rattus norvegicus; experiment: as §4; format: functional, organism-based; procedure, shortened: as §1
[17] = Maximum concentration in male CD-1 mice after sc administration of 20 mg/kg; format: ADME, organism-based; parameters: dose 20 mg/kg, route subcutaneous; details: CD-1, mouse, in vivo
Procedure, shortened: (§5)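 Male CD-1 mice received 20 mg/kg in 0.9% saline, orally or subcutaneously. Cumulative urine over 0–4 h was collected from metabolism cages into 0.1 M sodium citrate, pH 6.5, and stored at -70 °C. Drug levels were measured by agar well diffusion bioassay (E. coli ATCC4157 or Proteus providentia XC24) against spiked standard curves. Half-life = 0.693/β (terminal slope); urinary recovery as % of dose.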

[18] = Half-life period in male CD-1 mice after sc administration of 20 mg/kg; format: ADME, organism-based; parameters: dose 20 mg/kg, route subcutaneous; details: CD-1, mouse, in vivo; procedure, shortened: as §5
[19] = Urinary recovery in male CD-1 mice after po administration of 20 mg/kg; format: ADME, organism-based; parameters: dose 20 mg/kg, route oral; details: CD-1, mouse, urine; procedure, shortened: as §5
[20] = Urinary recovery in male rats after iv administration of 20 mg/kg; format: ADME, organism-based; parameters: dose 20 mg/kg, route intravenous; details: rat, urine; procedure, shortened: as §1
[21] = system: Escherichia coli; experiment: Effective dose against Escherichia coli EC14 after po administration in mice; format: functional
[22] = system: Escherichia coli; experiment: Effective dose against Escherichia coli EC14 after sc administration in mice; format: functional
[23] = system: Escherichia coli; experiment: Minimum inhibitory concentration against Escherichia coli EC14 after po administration in mice; format: functional
[24] = system: Escherichia coli; experiment: Minimum inhibitory concentration against Escherichia coli EC14 after sc administration in mice; format: functional
[25] = system: Streptococcus pyogenes; experiment: Effective dose against Streptococcus pyogenes (C203) after po administration in mice; format: functional
[26] = system: Streptococcus pyogenes; experiment: Effective dose against Streptococcus pyogenes (C203) after sc administration in mice; format: functional
[27] = system: Streptococcus pyogenes; experiment: Minimum inhibitory concentration against Streptococcus pyogenes (C203) after po administration in mice; format: functional
[28] = system: Streptococcus pyogenes; experiment: Minimum inhibitory concentration against Streptococcus pyogenes (C203) after sc administration in mice; format: functional
[29] = Plasma binding expressed as percentage in rats […]; format: ADME, organism-based; details: rat, iv, read-out: Plasma binding (converted)
Procedure, shortened: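 Binding was measured in vitro in pooled Sprague-Dawley rat plasma at a drug concentration of 20 μg/mL by ultrafiltration and reported as % bound.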

| Compound | half-life [3] [min] | MIC [5] [µg/mL] | MIC [6] [µg/mL] | MIC [7] [µg/mL] | MIC [8] [µg/mL] | MIC [9] [µg/mL] | MIC [10] [µg/mL] | MIC [11] [µg/mL] | MIC [12] [µg/mL] | also measured |
| --- | --- | --- | --- | --- | --- | --- | --- | --- | --- | --- |
| C=CCCO/N=C(/C(=O)N[C@H]1CN2CC(S(C)(=O)=O)=C(C(=O)O)N2C1=O)c1csc(N)n1 | 11 | 0.25 (≈ 0.516 µM) | 0.06 (≈ 0.124 µM) | 0.125 (≈ 0.258 µM) | 0.015 (≈ 0.031 µM) | 128 (≈ 264 µM) | 8 (≈ 16.5 µM) | 4 (≈ 8.26 µM) | 0.06 (≈ 0.124 µM) | Cmax [1]: 70.3 µg/mL; half-life [2]: 36 min; dose excreted [4]: 53.1%; half-life [13]: 11.3 min |
| Cn1nnnc1SCC1=C(C(=O)O)N2C(=O)[C@@H](NC(=O)[C@H](O)c3ccccc3)[C@H]2SC1 [CEFAMANDOLE] | – | – | – | – | – | – | – | – | – | half-life [14]: 48 min; T1/2 [15]: 34 min; T1/2 [16]: 15 min |
| CO/N=C(\C(=O)N[C@@H]1C(=O)N2C(C(=O)O)=CCS[C@H]12)c1csc(N)n1 [CEFTIZOXIME] | 15 | – | – | – | – | – | – | – | – | half-life [2]: 44 min; half-life [14]: 96 min |
| CO/N=C(\C(=O)NC1CN2CC(S(C)(=O)=O)=C(C(=O)O)N2C1=O)c1csc(N)n1 (configuration not stated) | 25 | 0.25 (≈ 0.562 µM) | 0.06 (≈ 0.135 µM) | 0.5 (≈ 1.12 µM) | 0.125 (≈ 0.281 µM) | > 128 | 64 (≈ 144 µM) | 32 (≈ 72 µM) | 0.25 (≈ 0.562 µM) | Cmax [17]: 53.8 µg/mL; Cmax [1]: 120 µg/mL; half-life [18]: 10.6 min; dose excreted [19]: < 2%; dose excreted [20]: 80.4%; ED50 [21]: 7.93 mg/kg; ED50 [22]: < 0.625 mg/kg; MIC [23]: 0.06 µg/mL (≈ 0.135 µM); MIC [24]: 0.06 µg/mL (≈ 0.135 µM); ED50 [25]: 13.5 mg/kg; ED50 [26]: 1.8 mg/kg; MIC [27]: 0.03 µg/mL (≈ 0.0675 µM); MIC [28]: 0.03 µg/mL (≈ 0.0675 µM); fraction unbound [29]: 0.78; half-life [13]: 24.7 min |
| N#CC1=C(C(=O)O)N2C(=O)[C@@H](NC(=O)Cc3cccs3)CN2C1 | – | 64 (≈ 193 µM) | 16 (≈ 48.1 µM) | 16 (≈ 48.1 µM) | 32 (≈ 96.3 µM) | > 128 | 32 (≈ 96.3 µM) | 8 (≈ 24.1 µM) | 2 (≈ 6.02 µM) | – |
| CC(C)(O/N=C(/C(=O)N[C@H]1CN2CC(S(C)(=O)=O)=C(C(=O)O)N2C1=O)c1csc(N)n1)C(=O)O | – | 0.06 (≈ 0.116 µM) | 0.03 (≈ 0.0581 µM) | 0.06 (≈ 0.116 µM) | 0.125 (≈ 0.242 µM) | 8 (≈ 15.5 µM) | > 128 | > 128 | 2 (≈ 3.87 µM) | – |
| CS(=O)(=O)C1=C(C(=O)O)N2C(=O)[C@@H](NC(=O)/C(=N/OCCCl)c3csc(N)n3)CN2C1 | – | 0.125 (≈ 0.254 µM) | 0.125 (≈ 0.254 µM) | 0.5 (≈ 1.01 µM) | 0.03 (≈ 0.0609 µM) | > 128 | 32 (≈ 64.9 µM) | 16 (≈ 32.5 µM) | 0.25 (≈ 0.507 µM) | – |
| C=CCO/N=C(/C(=O)N[C@H]1CN2CC(C#N)=C(C(=O)O)N2C1=O)c1csc(N)n1 | – | 0.5 (≈ 1.2 µM) | 0.125 (≈ 0.299 µM) | 0.125 (≈ 0.299 µM) | 0.06 (≈ 0.144 µM) | > 128 | 16 (≈ 38.3 µM) | 32 (≈ 76.7 µM) | 0.125 (≈ 0.299 µM) | – |
| CS(=O)(=O)C1=C(C(=O)O)N2C(=O)[C@@H](NC(=O)/C(=N/OCCCCCl)c3csc(N)n3)CN2C1 | – | 2 (≈ 3.84 µM) | 1 (≈ 1.92 µM) | 1 (≈ 1.92 µM) | 0.125 (≈ 0.24 µM) | > 128 | 32 (≈ 61.4 µM) | 32 (≈ 61.4 µM) | 0.25 (≈ 0.48 µM) | – |
| CCS(=O)(=O)C1=C(C(=O)O)N2C(=O)[C@@H](NC(=O)/C(=N/OCC3CC3)c3csc(N)n3)CN2C1 | – | 0.25 (≈ 0.501 µM) | 0.06 (≈ 0.12 µM) | 0.125 (≈ 0.251 µM) | 0.015 (≈ 0.0301 µM) | > 128 | 32 (≈ 64.2 µM) | 16 (≈ 32.1 µM) | 0.06 (≈ 0.12 µM) | – |
| CC(C)(O/N=C(\C(=O)N[C@@H]1C(=O)N2C(C(=O)[O-])=C(C[n+]3ccccc3)CS[C@H]12)c1csc(N)n1)C(=O)O [CEFTAZIDIME] | 23 | – | – | – | – | – | – | – | – | half-life [2]: 49 min; half-life [14]: 108 min |
| CS(=O)(=O)C1=C(C(=O)O)N2C(=O)[C@@H](NC(=O)/C(=N/OCCCF)c3csc(N)n3)CN2C1 | – | 0.125 (≈ 0.255 µM) | 0.03 (≈ 0.0612 µM) | 0.125 (≈ 0.255 µM) | 0.03 (≈ 0.0612 µM) | 128 (≈ 261 µM) | 16 (≈ 32.6 µM) | 8 (≈ 16.3 µM) | 0.06 (≈ 0.122 µM) | – |
